Experimental data taken from ChEMBL document CHEMBL1157543, “Synthesis and biological evaluation of polysulfated oligosaccharide glycosides as inhibitors of angiogenesis and tumor growth” (J Med Chem, 2010).

Tests used:
[1] = target: Fibroblast growth factor 1 (Homo sapiens, UniProt P05230); test: Binding affinity to FGF1 by surface plasmon-based solution affinity assay
Method in brief: (§1)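 Surface plasmon resonance solution affinity assay on heparin-coated CM4 chips. Buffer: HBS-EP (10 mM HEPES pH 7.4, 150 mM NaCl, 3.0 mM EDTA, 0.005% polysorbate 20). Kd is the mean of at least duplicate measurements ± SD.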

Heparanase = target: T1, Heparanase (Homo sapiens, UniProt Q9Y251); test: Inhibition of human recombinant heparanase
T1 sequence (Q9Y251 whole entry): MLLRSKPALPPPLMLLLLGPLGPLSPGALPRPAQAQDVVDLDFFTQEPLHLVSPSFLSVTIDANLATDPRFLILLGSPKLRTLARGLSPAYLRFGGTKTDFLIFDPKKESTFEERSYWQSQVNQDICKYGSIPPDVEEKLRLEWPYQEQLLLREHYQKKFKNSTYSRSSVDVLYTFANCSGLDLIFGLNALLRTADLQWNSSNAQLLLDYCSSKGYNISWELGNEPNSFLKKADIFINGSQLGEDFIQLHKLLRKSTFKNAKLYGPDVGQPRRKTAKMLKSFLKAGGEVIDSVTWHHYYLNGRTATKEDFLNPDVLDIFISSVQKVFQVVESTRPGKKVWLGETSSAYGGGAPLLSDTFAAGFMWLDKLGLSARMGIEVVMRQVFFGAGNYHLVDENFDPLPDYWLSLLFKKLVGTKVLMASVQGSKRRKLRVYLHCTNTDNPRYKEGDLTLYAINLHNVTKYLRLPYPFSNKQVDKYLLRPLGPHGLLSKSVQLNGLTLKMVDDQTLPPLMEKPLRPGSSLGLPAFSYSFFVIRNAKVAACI
Method in brief: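 Recombinant human heparanase assayed by ultrafiltration with 3H-labelled heparan sulfate as substrate (Km = 1.64 μM). Ki values with standard error were derived from inhibition response curves.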

Plasma [2] = test: Anticoagulant activity in human plasma by heptest; type: functional
Method in brief: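 Heptest clot assay. Plasma (centrifuged 1800g, 10 min, used within 30 min) incubated with compound 2 min at 37 °C. Factor Xa added, 2 min at 37 °C, then clotting started with Recalmix; read on a ball coagulometer. Normal range 13–20 s; means of two determinations.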

[3] = target: T2, Vascular endothelial growth factor A, long form (Homo sapiens, UniProt P15692); test: Binding affinity to VEGF by surface plasmon-based solution affinity assay; method in brief: as §1
T2 sequence (P15692 whole entry): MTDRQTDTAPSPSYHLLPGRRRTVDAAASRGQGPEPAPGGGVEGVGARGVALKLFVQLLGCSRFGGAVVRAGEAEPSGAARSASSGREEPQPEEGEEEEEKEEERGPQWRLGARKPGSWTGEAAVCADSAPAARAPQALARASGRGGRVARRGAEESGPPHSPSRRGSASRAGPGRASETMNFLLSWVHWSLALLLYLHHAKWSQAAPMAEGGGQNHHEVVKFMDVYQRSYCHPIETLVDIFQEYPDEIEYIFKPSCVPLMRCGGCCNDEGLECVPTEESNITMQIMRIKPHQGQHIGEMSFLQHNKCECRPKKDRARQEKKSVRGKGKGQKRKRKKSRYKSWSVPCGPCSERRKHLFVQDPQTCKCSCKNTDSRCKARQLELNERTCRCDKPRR

Plasma [4] = test: Anticoagulant activity in human plasma assessed as activated partial thromboplastin time; type: functional
Method in brief: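 Pooled normal human plasma spiked with compound in PBS at 0.1 mg/mL (methods give a 0–100 μg/mL range); APTT elevation measured. Normal range 26–36 s. Values are means of two determinations.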

[5] = target: Fibroblast growth factor 2 (Homo sapiens, UniProt P09038); test: Binding affinity to FGF2 by surface plasmon-based solution affinity assay
Method in brief: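 Surface plasmon resonance solution affinity assay on heparin-coated CM4 chips. FGF-2 binding run in HBS-EP containing 300 mM NaCl. Kd is the mean of at least duplicate measurements ± SD.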

HUVEC = test: Cytotoxicity against HUVEC; type: cell-based; conditions: human

Sequence of Fibroblast growth factor 2 (P09038 143-288 limits assumed): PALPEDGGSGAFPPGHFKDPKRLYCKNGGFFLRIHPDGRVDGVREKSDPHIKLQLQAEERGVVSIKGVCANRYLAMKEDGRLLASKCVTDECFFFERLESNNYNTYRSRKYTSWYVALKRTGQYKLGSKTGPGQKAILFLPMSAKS
Sequence of Fibroblast growth factor 1 (P05230 whole entry): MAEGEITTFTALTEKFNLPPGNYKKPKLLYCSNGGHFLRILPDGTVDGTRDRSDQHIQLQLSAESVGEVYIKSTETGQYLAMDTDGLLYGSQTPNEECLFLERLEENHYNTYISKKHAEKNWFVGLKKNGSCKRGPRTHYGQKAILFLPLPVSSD

| Structure (SMILES) | Kd [1] [nM] | Ki (Heparanase) [nM] | Activity (Plasma [2]) [s] | Kd [3] [nM] | Time (Plasma [4]) [s] | Kd [5] [nM] | LC50 (HUVEC) [nM] |
| --- | --- | --- | --- | --- | --- | --- | --- |
| CCCCCCCCCCCCO[C@H]1O[C@H](COS(=O)(=O)[O-])[C@@H](OS(=O)(=O)[O-])[C@H](OS(=O)(=O)[O-])[C@@H]1O[C@H]1O[C@H](COS(=O)(=O)[O-])[C@@H](OS(=O)(=O)[O-])[C@H](O[C@H]2O[C@H](COS(=O)(=O)[O-])[C@@H](OS(=O)(=O)[O-])[C@H](O[C@H]3O[C@H](COS(=O)(=O)[O-])[C@@H](OS(=O)(=O)[O-])[C@H](O[C@H]4O[C@H](COS(=O)(=O)[O-])[C@@H](OS(=O)(=O)[O-])[C@H](OS(=O)(=O)[O-])[C@@H]4OS(=O)(=O)[O-])[C@@H]3OS(=O)(=O)[O-])[C@@H]2OS(=O)(=O)[O-])[C@@H]1OS(=O)(=O)[O-].[Na+].[Na+].[Na+].[Na+].[Na+].[Na+].[Na+].[Na+].[Na+].[Na+].[Na+].[Na+].[Na+].[Na+].[Na+].[Na+] | 6 | 280 | 64.2 | 12 | 125.9 | 480 | > 100000 |
| O=S(=O)([O-])OC[C@H]1O[C@H](OCCCCCCCCCCCCn2cc(-c3ccccc3)nn2)[C@@H](O[C@H]2O[C@H](COS(=O)(=O)[O-])[C@@H](OS(=O)(=O)[O-])[C@H](O[C@H]3O[C@H](COS(=O)(=O)[O-])[C@@H](OS(=O)(=O)[O-])[C@H](O[C@H]4O[C@H](COS(=O)(=O)[O-])[C@@H](OS(=O)(=O)[O-])[C@H](O[C@H]5O[C@H](COS(=O)(=O)[O-])[C@@H](OS(=O)(=O)[O-])[C@H](OS(=O)(=O)[O-])[C@@H]5OS(=O)(=O)[O-])[C@@H]4OS(=O)(=O)[O-])[C@@H]3OS(=O)(=O)[O-])[C@@H]2OS(=O)(=O)[O-])[C@@H](OS(=O)(=O)[O-])[C@@H]1OS(=O)(=O)[O-].[Na+].[Na+].[Na+].[Na+].[Na+].[Na+].[Na+].[Na+].[Na+].[Na+].[Na+].[Na+].[Na+].[Na+].[Na+].[Na+] | 2.3 | 270 |  | 5.1 |  | 253 | > 100000 |
| O=S(=O)([O-])OC[C@H]1O[C@H](OCCCn2cc(-c3ccccc3)nn2)[C@@H](O[C@H]2O[C@H](COS(=O)(=O)[O-])[C@@H](OS(=O)(=O)[O-])[C@H](O[C@H]3O[C@H](COS(=O)(=O)[O-])[C@@H](OS(=O)(=O)[O-])[C@H](O[C@H]4O[C@H](COS(=O)(=O)[O-])[C@@H](OS(=O)(=O)[O-])[C@H](OS(=O)(=O)[O-])[C@@H]4OS(=O)(=O)[O-])[C@@H]3OS(=O)(=O)[O-])[C@@H]2OS(=O)(=O)[O-])[C@@H](OS(=O)(=O)[O-])[C@@H]1OS(=O)(=O)[O-].[Na+].[Na+].[Na+].[Na+].[Na+].[Na+].[Na+].[Na+].[Na+].[Na+].[Na+].[Na+].[Na+] | 0.36 | 610 |  | 25 |  | 550 | > 100000 |
| CN(C)c1cccc2c(S(=O)(=O)NCCCO[C@H]3O[C@H](COS(=O)(=O)[O-])[C@@H](OS(=O)(=O)[O-])[C@H](OS(=O)(=O)[O-])[C@@H]3O[C@H]3O[C@H](COS(=O)(=O)[O-])[C@@H](OS(=O)(=O)[O-])[C@H](O[C@H]4O[C@H](COS(=O)(=O)[O-])[C@@H](OS(=O)(=O)[O-])[C@H](O[C@H]5O[C@H](COS(=O)(=O)[O-])[C@@H](OS(=O)(=O)[O-])[C@H](O[C@H]6O[C@H](COS(=O)(=O)[O-])[C@@H](OS(=O)(=O)[O-])[C@H](OS(=O)(=O)[O-])[C@@H]6OS(=O)(=O)[O-])[C@@H]5OS(=O)(=O)[O-])[C@@H]4OS(=O)(=O)[O-])[C@@H]3OS(=O)(=O)[O-])cccc12.[Na+].[Na+].[Na+].[Na+].[Na+].[Na+].[Na+].[Na+].[Na+].[Na+].[Na+].[Na+].[Na+].[Na+].[Na+].[Na+] | 0.79 | 570 |  | 12.2 |  | 86 | > 100000 |
| CCCCc1ccc(CO[C@H]2O[C@H](COS(=O)(=O)[O-])[C@@H](OS(=O)(=O)[O-])[C@H](OS(=O)(=O)[O-])[C@@H]2O[C@H]2O[C@H](COS(=O)(=O)[O-])[C@@H](OS(=O)(=O)[O-])[C@H](O[C@H]3O[C@H](COS(=O)(=O)[O-])[C@@H](OS(=O)(=O)[O-])[C@H](O[C@H]4O[C@H](COS(=O)(=O)[O-])[C@@H](OS(=O)(=O)[O-])[C@H](OS(=O)(=O)[O-])[C@@H]4OS(=O)(=O)[O-])[C@@H]3OS(=O)(=O)[O-])[C@@H]2OS(=O)(=O)[O-])cc1.[Na+].[Na+].[Na+].[Na+].[Na+].[Na+].[Na+].[Na+].[Na+].[Na+].[Na+].[Na+].[Na+] | 0.21 | 310 | 49.8 | 12 | 73.1 | 160 | > 100000 |
| O=S(=O)([O-])OC[C@H]1O[C@H](OCCCn2cc(-c3ccccc3)nn2)[C@@H](O[C@H]2O[C@H](COS(=O)(=O)[O-])[C@@H](OS(=O)(=O)[O-])[C@H](O[C@H]3O[C@H](COS(=O)(=O)[O-])[C@@H](OS(=O)(=O)[O-])[C@H](O[C@H]4O[C@H](COS(=O)(=O)[O-])[C@@H](OS(=O)(=O)[O-])[C@H](O[C@H]5O[C@H](COS(=O)(=O)[O-])[C@@H](OS(=O)(=O)[O-])[C@H](OS(=O)(=O)[O-])[C@@H]5OS(=O)(=O)[O-])[C@@H]4OS(=O)(=O)[O-])[C@@H]3OS(=O)(=O)[O-])[C@@H]2OS(=O)(=O)[O-])[C@@H](OS(=O)(=O)[O-])[C@@H]1OS(=O)(=O)[O-].[Na+].[Na+].[Na+].[Na+].[Na+].[Na+].[Na+].[Na+].[Na+].[Na+].[Na+].[Na+].[Na+].[Na+].[Na+].[Na+] | 0.1 | 350 |  | 1.4 |  | 83 | > 100000 |
| CN(C)c1cccc2c(S(=O)(=O)NCCCCCCCCO[C@H]3O[C@H](COS(=O)(=O)[O-])[C@@H](OS(=O)(=O)[O-])[C@H](OS(=O)(=O)[O-])[C@@H]3O[C@H]3O[C@H](COS(=O)(=O)[O-])[C@@H](OS(=O)(=O)[O-])[C@H](O[C@H]4O[C@H](COS(=O)(=O)[O-])[C@@H](OS(=O)(=O)[O-])[C@H](O[C@H]5O[C@H](COS(=O)(=O)[O-])[C@@H](OS(=O)(=O)[O-])[C@H](OS(=O)(=O)[O-])[C@@H]5OS(=O)(=O)[O-])[C@@H]4OS(=O)(=O)[O-])[C@@H]3OS(=O)(=O)[O-])cccc12.[Na+].[Na+].[Na+].[Na+].[Na+].[Na+].[Na+].[Na+].[Na+].[Na+].[Na+].[Na+].[Na+] | 0.2 | 330 |  | 8.9 |  | 130 | > 100000 |
| O=S(=O)([O-])OC[C@H]1O[C@H](OCCCCCCCCCCCCn2cc(-c3cccc4ccccc34)nn2)[C@@H](O[C@H]2O[C@H](COS(=O)(=O)[O-])[C@@H](OS(=O)(=O)[O-])[C@H](O[C@H]3O[C@H](COS(=O)(=O)[O-])[C@@H](OS(=O)(=O)[O-])[C@H](O[C@H]4O[C@H](COS(=O)(=O)[O-])[C@@H](OS(=O)(=O)[O-])[C@H](O[C@H]5O[C@H](COS(=O)(=O)[O-])[C@@H](OS(=O)(=O)[O-])[C@H](OS(=O)(=O)[O-])[C@@H]5OS(=O)(=O)[O-])[C@@H]4OS(=O)(=O)[O-])[C@@H]3OS(=O)(=O)[O-])[C@@H]2OS(=O)(=O)[O-])[C@@H](OS(=O)(=O)[O-])[C@@H]1OS(=O)(=O)[O-].[Na+].[Na+].[Na+].[Na+].[Na+].[Na+].[Na+].[Na+].[Na+].[Na+].[Na+].[Na+].[Na+].[Na+].[Na+].[Na+] | 0.19 | 270 |  | 0.79 |  | 73 | > 100000 |
